Results taken from ChEMBL document CHEMBL1166014, “Targeting efflux pumps-In vitro investigations with acridone derivatives and identification of a lead molecule for MDR modulation” (Bioorg Med Chem, 2010).
≈ marks a conversion by molar mass, not a printed value. Calls of active or inactive are those of the source. The rule behind the calls is not given here.

Tests used:
[1] = Binding affinity to P-gp at 5 uM after 30 mins by spectrophotometry
How it was run: (§1)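 P-gp vesicles from DC-3F/ADX MDR cells; basal MgATP hydrolysis measured by PK/LDH-coupled NADH oxidation (PEP, NADH), with non-specific ATPase inhibitor; vesicles 5 min at 37 °C, compound added (final 0.05, 0.5, 5 µM) 5 min, MgATP then 20 min at 37 °C; A340 read twice 20 min apart; triplicate; verapamil, vinblastine, progesterone references.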

[2] = Binding affinity to P-gp at 0.5 uM after 30 mins by spectrophotometry; how it was run: as §1
[3] = Binding affinity to P-gp at 0.05 uM after 30 mins by spectrophotometry; how it was run: as §1
[4] = Binding affinity to Mg2+ at 100 uM in HEPES buffer of pH 7.2 by spectrophotometry
How it was run: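 Compound at 10^-4 M in 10^-2 M HEPES pH 7.2 titrated with Mg²⁺ (0–0.5 × 10^-4 M); absorbance changes at 270–310, 390–415 and 320–340 nm monitored; binding constant by Benesi–Hildebrand equation.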

ATP = experiment: Binding affinity to ATP at 50 uM in HEPES buffer of pH 7.2 by spectrophotometry
How it was run: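 UV-vis titration: compound held constant at 50 µM in HEPES pH 7.2, titrated with NaATP (from 10^-2 M stock) over 0–3 equiv; absorbance change followed; binding constant from Benesi–Hildebrand plot.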

Candida albicans [5] = experiment: Antifungal activity at Candida albicans CAI4 after 48 hrs by ELISA; format: functional; settings: CAI4, 48 h
How it was run: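 Broth microdilution; CAI4 streaked on YEPD, 30 °C 24 h; compounds serially diluted twofold in YEPD, solvent diluted alongside; growth control column; 30 °C 48 h; OD600 on plate reader; MIC80 = concentration giving 80% growth inhibition vs no-compound growth.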

[6] = Partition coefficient, log P of the compound; format: physicochemical; settings: octanol/water
[7] = Binding affinity to P-gp assessed as increase in basal protein activity at 0.5 uM after 30 mins by spectrophotometry; how it was run: as §1
[8] = Binding affinity to P-gp assessed as increase in basal protein activity at 0.05 uM after 30 mins by spectrophotometry; how it was run: as §1
[9] = Binding affinity to P-gp assessed as increase in basal protein activity at 5 uM after 30 mins by spectrophotometry; how it was run: as §1
Candida albicans [10] = experiment: Antifungal activity at Candida albicans CAI4 assessed as inhibition of fungal growth at 0.9 mg/ml after 48 hrs by spot assay; format: functional, organism-based
How it was run: (§2)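 Spot assay on YEPD-agar plates containing compound (with Congo red or calcofluor white where applicable); solvent (MeOH/DMSO 1:1) and YEPD-only control plates; CAI4 primary culture 16 h, secondary 5 h at 30 °C from 4% inoculum, diluted in 0.9% saline; 10⁵ to 10⁰ cells spotted; 30 °C 48 h, growth scored.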

Candida albicans [11] = experiment: Antifungal activity at Candida albicans CAI4 assessed as inhibition of fungal growth at 1 mg/ml after 48 hrs by spot assay; format: functional, organism-based; how it was run: as §2
[12] = biological target: T1, Multidrug resistance protein CDR2 (Candida albicans (strain SC5314 / ATCC MYA-2876) (Yeast)) (UniProt P78595); experiment: Inhibition of CDR2-mediated efflux of rhodamine 6G in Candida albicans CAI4 at 800 ug/ml up to 60 mins by spectrofluorimetry in presence of 2 mM 2-deoxyglucose treated for 2 hrs before compound addition
T1 sequence (whole entry): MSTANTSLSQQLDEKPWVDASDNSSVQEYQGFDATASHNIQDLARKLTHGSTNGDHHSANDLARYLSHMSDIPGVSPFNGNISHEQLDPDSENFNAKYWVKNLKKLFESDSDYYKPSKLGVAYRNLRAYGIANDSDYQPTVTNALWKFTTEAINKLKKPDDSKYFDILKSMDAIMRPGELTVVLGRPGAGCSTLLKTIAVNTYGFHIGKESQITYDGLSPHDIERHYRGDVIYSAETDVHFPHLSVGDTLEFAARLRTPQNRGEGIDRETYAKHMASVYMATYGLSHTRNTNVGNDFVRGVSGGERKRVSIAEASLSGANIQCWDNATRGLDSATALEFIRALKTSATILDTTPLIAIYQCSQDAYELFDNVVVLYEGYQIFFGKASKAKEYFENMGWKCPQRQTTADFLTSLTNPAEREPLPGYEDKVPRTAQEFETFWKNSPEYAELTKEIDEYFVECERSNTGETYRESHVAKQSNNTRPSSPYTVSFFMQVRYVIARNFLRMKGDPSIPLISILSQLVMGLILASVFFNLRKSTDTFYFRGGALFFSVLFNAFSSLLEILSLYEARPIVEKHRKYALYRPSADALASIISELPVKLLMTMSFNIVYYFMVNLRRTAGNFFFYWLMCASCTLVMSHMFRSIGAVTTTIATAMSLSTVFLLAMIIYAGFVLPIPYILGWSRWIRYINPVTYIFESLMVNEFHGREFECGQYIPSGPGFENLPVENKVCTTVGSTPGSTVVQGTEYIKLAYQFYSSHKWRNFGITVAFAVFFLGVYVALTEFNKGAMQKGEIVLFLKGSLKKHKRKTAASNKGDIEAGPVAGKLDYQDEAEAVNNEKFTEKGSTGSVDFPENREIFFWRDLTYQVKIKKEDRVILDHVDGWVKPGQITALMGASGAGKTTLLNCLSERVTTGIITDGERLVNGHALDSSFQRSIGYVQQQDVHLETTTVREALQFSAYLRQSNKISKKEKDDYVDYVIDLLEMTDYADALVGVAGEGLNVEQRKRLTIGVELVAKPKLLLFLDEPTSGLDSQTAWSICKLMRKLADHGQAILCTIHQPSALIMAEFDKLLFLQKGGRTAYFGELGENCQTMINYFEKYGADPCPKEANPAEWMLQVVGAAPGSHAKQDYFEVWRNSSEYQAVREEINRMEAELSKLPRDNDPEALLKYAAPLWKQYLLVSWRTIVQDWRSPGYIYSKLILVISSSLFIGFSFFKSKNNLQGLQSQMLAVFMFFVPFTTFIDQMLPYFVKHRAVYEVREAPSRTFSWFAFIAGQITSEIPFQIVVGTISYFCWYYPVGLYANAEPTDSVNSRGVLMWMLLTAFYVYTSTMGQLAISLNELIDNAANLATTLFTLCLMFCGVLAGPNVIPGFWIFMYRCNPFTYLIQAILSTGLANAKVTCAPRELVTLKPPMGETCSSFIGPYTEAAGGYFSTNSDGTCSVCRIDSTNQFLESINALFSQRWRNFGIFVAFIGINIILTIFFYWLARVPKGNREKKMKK
How it was run: (§3)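 C. albicans CAI4 secondary culture (YEPD, 30 °C, ~5 h) washed in PBS, 2% cell suspension de-energised with 2 mM 2-deoxyglucose on rocker 2 h; R6G loaded, cells pelleted, washed, resuspended in PBS with or without 2% glucose; compound at 800 µg/ml with MeOH/DMSO 1:1 solvent control; supernatant R6G fluorescence read (ex 529, em 553 nm) over time.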

[13] = biological target: Multidrug resistance protein CDR1 (Candida albicans) (UniProt P43071); experiment: Modulation of CDR1-mediated rhodamine 6G accumulation in Candida albicans CAI4 assessed as increase in R6G influx at 800 ug/ml after 180 mins by spectrofluorimetry
How it was run: (§4)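 C. albicans CAI4 secondary culture (YEPD, 30 °C, ~5 h) washed in PBS, 2% suspension in PBS with 2 mM 2-deoxyglucose rocked 2 h; compound added at 800 µg/ml (MeOH/DMSO 1:1 solvent control), then R6G; aliquots over 0–180 min centrifuged, R6G left in supernatant measured as OD527.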

Candida albicans [14] = experiment: Antifungal activity at Candida albicans CAI4 assessed as reduction in colony formation at 0.9 mg/ml after 48 hrs by spot assay; format: functional, organism-based; how it was run: as §2
[15] = biological target: T1, Multidrug resistance protein CDR2 (Candida albicans (strain SC5314 / ATCC MYA-2876) (Yeast)); experiment: Modulation of CDR2-mediated rhodamine 6G accumulation in Candida albicans CAI4 assessed as increase in R6G influx at 800 ug/ml after 180 mins by spectrofluorimetry; how it was run: as §4
[16] = biological target: T1, Multidrug resistance protein CDR2 (Candida albicans (strain SC5314 / ATCC MYA-2876) (Yeast)); experiment: Modulation of CDR2-mediated rhodamine 6G accumulation in Candida albicans CAI4 assessed as inhibition of fungal growth at 800 ug/ml after 48 hrs by spot assay
How it was run: (§5)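 Spot assay: CAI4 grown in YEPD at 30 °C (16 h primary, 5 h secondary), diluted in 0.9% saline and spotted as 10⁵–10⁰ cells on YEPD agar containing compound plus R6G; solvent (MeOH/DMSO 1:1) and YEPD-only control plates; growth scored after 48 h at 30 °C.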

Candida albicans [17] = experiment: Effect of membrane integrity of Candida albicans CAI4 at 800 ug/ml after 48 hrs by spot assay in presence of 300 ug/ml calcofluor white; format: functional, organism-based; how it was run: as §2
[18] = biological target: Multidrug resistance protein CDR1 (Candida albicans) (UniProt P43071); experiment: Modulation of CDR1-mediated rhodamine 6G accumulation in Candida albicans CAI4 assessed as inhibition of fungal growth at 800 ug/ml after 48 hrs by spot assay; how it was run: as §5
Candida albicans [19] = experiment: Antifungal activity at Candida albicans CAI4 assessed as reduction in colony formation at 1 mg/ml after 48 hrs by spot assay; format: functional, organism-based; how it was run: as §2
[20] = biological target: Multidrug resistance protein CDR1 (Candida albicans) (UniProt P43071); experiment: Inhibition of CDR1-mediated efflux of rhodamine 6G in Candida albicans CAI4 at 800 ug/ml up to 60 mins by spectrofluorimetry in presence of 2 mM 2-deoxyglucose treated for 2 hrs before compound addition; how it was run: as §3
Candida albicans [21] = experiment: Effect of membrane integrity of Candida albicans CAI4 at 800 ug/ml after 48 hrs by spot assay in presence of 300 ug/ml congo red; format: functional, organism-based; how it was run: as §2

Chain of Multidrug resistance protein CDR1 (Candida albicans) (P43071 whole entry, looked up): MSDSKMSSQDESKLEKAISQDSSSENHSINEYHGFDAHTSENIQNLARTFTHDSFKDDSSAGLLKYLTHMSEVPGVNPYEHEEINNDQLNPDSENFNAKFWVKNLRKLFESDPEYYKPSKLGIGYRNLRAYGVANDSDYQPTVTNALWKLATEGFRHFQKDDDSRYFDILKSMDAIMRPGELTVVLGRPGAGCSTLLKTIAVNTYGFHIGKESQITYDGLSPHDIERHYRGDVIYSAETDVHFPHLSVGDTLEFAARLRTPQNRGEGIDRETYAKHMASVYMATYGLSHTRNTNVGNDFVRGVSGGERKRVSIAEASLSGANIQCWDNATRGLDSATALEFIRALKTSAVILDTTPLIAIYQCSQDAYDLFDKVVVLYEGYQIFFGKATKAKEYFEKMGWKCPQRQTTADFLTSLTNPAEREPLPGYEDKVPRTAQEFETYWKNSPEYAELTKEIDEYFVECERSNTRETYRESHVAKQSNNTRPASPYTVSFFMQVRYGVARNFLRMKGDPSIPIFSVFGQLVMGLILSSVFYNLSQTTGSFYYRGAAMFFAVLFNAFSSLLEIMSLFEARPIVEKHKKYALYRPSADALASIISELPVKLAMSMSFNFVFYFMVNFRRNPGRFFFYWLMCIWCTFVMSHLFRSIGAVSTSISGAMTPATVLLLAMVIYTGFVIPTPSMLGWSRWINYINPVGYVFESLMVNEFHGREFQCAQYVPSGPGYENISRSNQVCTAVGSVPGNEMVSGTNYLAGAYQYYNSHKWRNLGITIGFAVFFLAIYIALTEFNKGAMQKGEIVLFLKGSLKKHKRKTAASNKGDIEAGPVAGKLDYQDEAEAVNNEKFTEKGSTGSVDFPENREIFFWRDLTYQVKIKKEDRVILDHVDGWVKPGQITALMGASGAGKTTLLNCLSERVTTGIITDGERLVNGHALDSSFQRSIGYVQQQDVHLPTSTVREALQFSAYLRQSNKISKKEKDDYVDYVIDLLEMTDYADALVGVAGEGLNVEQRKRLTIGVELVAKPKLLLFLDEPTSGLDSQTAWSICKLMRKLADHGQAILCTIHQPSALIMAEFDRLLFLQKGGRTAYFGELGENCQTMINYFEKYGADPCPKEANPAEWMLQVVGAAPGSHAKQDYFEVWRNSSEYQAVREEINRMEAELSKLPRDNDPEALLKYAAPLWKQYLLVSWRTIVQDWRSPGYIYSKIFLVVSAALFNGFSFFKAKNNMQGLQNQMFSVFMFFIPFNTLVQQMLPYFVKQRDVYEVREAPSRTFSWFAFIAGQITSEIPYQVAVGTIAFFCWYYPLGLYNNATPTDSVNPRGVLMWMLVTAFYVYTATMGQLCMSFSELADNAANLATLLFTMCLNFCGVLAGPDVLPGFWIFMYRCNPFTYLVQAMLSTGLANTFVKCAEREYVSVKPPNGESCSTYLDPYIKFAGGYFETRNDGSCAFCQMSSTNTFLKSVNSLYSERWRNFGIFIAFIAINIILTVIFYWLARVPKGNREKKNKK

SMILES | RBA [1] | RBA [2] | RBA [3] | Ka [4] [×10⁵ /M] | Ka (ATP) | MIC80 (Candida albicans [5]) [mg/L] | Activity [7] [%] | Activity [8] [%] | Activity [9] [%] | further results
COc1ccc(CCN(C)CCCC(C#N)(c2ccc(OC)c(OC)c2)C(C)C)cc1OC (stereo unspecified) | 2.8 | 2.01 | 1.11 |  |  |  |  |  |  | 
CC(C)N(CC(O)Cn1c2ccccc2c(=O)c2cccc(Cl)c21)C(C)C (stereo unspecified) |  |  |  | 2.2 | 1.42 ×10⁵ /M | > 3000 |  |  |  | 
O=c1c2ccccc2n(CC(O)CN2CCCC2)c2c(Cl)cccc12 (stereo unspecified) |  |  |  | 0.95 | 6.57 ×10⁵ /M | > 3000 |  |  |  | 
O=C(O)c1cccc2c(=O)c3ccccc3n(CC(O)CN3CCOCC3)c12 (stereo unspecified) | 2.66 | 2 | 1.63 | 3.82 | inactive |  | 100 | 63 | 166 | logP [6]: 0.6
O=C(O)c1cccc2c(=O)c3ccccc3n(CC(O)CN3CCCCC3)c12 (stereo unspecified) | 2.44 | 1.66 | 1.57 | 19.7 | inactive |  | 66 | 57 | 144 | 
O=c1c2ccccc2n(CC(O)CN2CCCCC2)c2c(Cl)cccc12 (stereo unspecified) |  |  |  | 1.48 | 5 ×10⁵ /M | > 3000 |  |  |  | 
O=c1c2ccccc2n(CC(O)CN2CCC(N3CCCCC3)CC2)c2c(Cl)cccc12 (stereo unspecified) |  |  |  | 18.6 | 11 ×10⁵ /M | > 3000 |  |  |  | 
CC(=O)[C@H]1CC[C@H]2[C@@H]3CCC4=CC(=O)CC[C@]4(C)[C@H]3CC[C@]12C | 1.42 | 1.11 | 1 |  |  |  |  |  |  | 
CC[C@]1(O)C[C@@H]2CN(CCc3c([nH]c4ccccc34)[C@@](C(=O)OC)(c3cc4c(cc3OC)N(C)[C@H]3[C@@](O)(C(=O)OC)[C@H](OC(C)=O)[C@]5(CC)C=CCN6CC[C@]43[C@@H]65)C2)C1 | 1.21 | 1.37 | 0.98 |  |  |  |  |  |  | 
CC(C)N(CC(O)Cn1c2ccccc2c(=O)c2cccc(C(=O)O)c21)C(C)C (stereo unspecified) | 2.05 | 1.6 | 1.53 | 2 | inactive |  | 60 | 53 | 105 | 
CCN(CC)CC(O)Cn1c2ccccc2c(=O)c2cccc(Cl)c21 (stereo unspecified) |  |  |  | 0.39 | 7.9 ×10⁵ /M | 1500 (≈ 4.18 mM) |  |  |  | 
O=C(O)c1cccc2c(=O)c3ccccc3n(CC(O)CN3CCCC3)c12 (stereo unspecified) | 2 | 1.85 | 1.6 | 1.5 | inactive | 781 (≈ 2.13 mM) | 85 | 60 | 100 | inhibition (Candida albicans [10]): inactive; inhibition (Candida albicans [11]): inactive; inhibition [12]: Active; inhibition [13]: Active; inhibition (Candida albicans [14]): Active; inhibition [15]: Active; inhibition [16]: Active; inhibition (Candida albicans [17]): inactive; inhibition [18]: Active; inhibition (Candida albicans [19]): Active; inhibition [20]: Active; inhibition (Candida albicans [21]): inactive
O=c1c2ccccc2n(CC(O)CN2CCOCC2)c2c(Cl)cccc12 (stereo unspecified) |  |  |  | 17.1 | 4.08 ×10⁵ /M | > 3000 |  |  |  | 
CCN(CC)CC(O)Cn1c2ccccc2c(=O)c2cccc(C(=O)O)c21 (stereo unspecified) | 2.12 | 1.7 | 1.65 | 7.74 | inactive |  | 70 | 65 | 112 | 
